Tests used:
[1] = Inhibition of Trypanosoma brucei TREU927 Leucyl-tRNA Synthetase expressed in Escherichia coli BL21 (DE3)-RIPL using [14C]Leu by scintillation counting
Summary of the method: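 Compound preincubated 20 min at 37 °C without ATP, then started with 4 mM ATP. After 15 min, TCA-precipitated on filters. Nine-point IC50 curves, sigmoidal fit, reference inhibitor per batch.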

[2] = system: Trypanosoma brucei brucei; assay: Antitrypanosomal activity against bloodstream-form Trypanosoma brucei brucei 427 after 72 hrs; assay type: functional, organism-based; conditions: Trypanosoma brucei, 427, 72 h
Summary of the method: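 HMI-9 with 10% FBS, 10% Serum Plus and pen/strep; log-phase parasites at final 1.0 × 10^5/mL, 0.4% DMSO. Serially diluted compound, 72 h at 37 °C, 5% CO2, then resazurin for 2-4 h more. Fluorescence read at ex 544/em 590 nm. Triplicates averaged, IC50 from sigmoidal dose-response fit; suramin and pentamidine as positive controls.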

L929 = assay: Cytotoxicity against mouse L929 cells after 72 hrs; assay type: cell-based; conditions: L929, 72 h
Summary of the method: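 Fibroblasts grown in D-MEM with 10% FBS and pen/strep, kept subconfluent. Seeded from 1 × 10^4/mL suspension, attached overnight, medium replaced, serially diluted compound added from DMSO. Exposure 72 h at 37 °C, 5% CO2. Resazurin added for 3-4 h more, fluorescence read at ex 544/em 590 nm.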

IC50 [2] [µM]	Compound	IC50 [1] [µM]	IC50 (L929) [µg/mL]
–	CCOC(=O)C(Oc1ccc2c(c1)B(O)OC2)c1ccccc1 (stereo not drawn)	41.7	–
–	CCCCOc1ccc2c(c1)B(O)OC2	54.3	–
–	OB1OCc2ccc(OCc3ccccc3)cc21	30.6	–
–	CCCOc1ccc2c(c1)B(O)OC2	30.9	–
3.76	CCC(Oc1ccc2c(c1)B(O)OC2)C(C)=O (stereo not drawn)	3.5	> 10
–	OB1OCc2ccccc21 [BENZOXABOROLE]	22.1	–
0.37	CC(=O)C(C)(C)Oc1ccc2c(c1)B(O)OC2	5	> 10
–	O=C(Nc1ccccc1)Oc1ccc2c(c1)B(O)OC2	43.1	–
–	O=C1c2ccccc2C(=O)N1CCCOc1ccc2c(c1)B(O)OC2	> 100	–
–	OB1OCc2ccc(O)cc21	30.9	–
–	CCCC(Oc1ccc2c(c1)B(O)OC2)C(C)=O (stereo not drawn)	31.4	–
–	O=C(/C=C/c1cccc2c1B(O)OC2)c1ccccc1	412	–
0.026	N=C(N)c1ccc(OCCCCCOc2ccc(C(=N)N)cc2)cc1 [PENTAMIDINE]	–	–
–	CCC(O)C(C)Oc1ccc2c(c1)B(O)OC2 (stereo not drawn)	> 100	–
1.22	COC(=O)COc1ccc2c(c1)B(O)OC2	3.6	> 10
–	CC(C)(C)OC(=O)NCCOc1ccc2c(c1)B(O)OC2	> 100	–
5.49	CCOC(=O)C(C)(C)Oc1ccc2c(c1)B(O)OC2	2.1	> 10
–	O=C(O)COc1ccc2c(c1)B(O)OC2	> 100	–
–	CCC(=O)COc1ccc2c(c1)B(O)OC2	27.2	–
–	CCOC(=O)/C=C/c1ccc2c(c1)B(O)OC2	578	–
–	CC(C)Oc1ccc2c(c1)B(O)OC2	15.8	–
–	CCCC(=O)COc1ccc2c(c1)B(O)OC2	30.8	–
–	OCCCc1ccc2c(c1)B(O)OC2	688	–
2.09	CC(=O)C(C)Oc1ccc2c(c1)B(O)OC2 (stereo not drawn)	3.8	> 10
–	CCOC(=O)/C=C/c1cccc2c1B(O)OC2	> 1000	–

IC50 [2] [µM]	Compound	IC50 [1] [µM]	IC50 (L929) [µg/mL]
–	CCOC(=O)CCc1ccc2c(c1)B(O)OC2	16.7	–
–	OB1OCc2ccc(OCc3ccccc3F)cc21	25.6	–
–	OB1OCc2ccc(OCC3CCCCC3)cc21	> 100	–
–	CCOc1ccc2c(c1)B(O)OC2	13	–
–	CCOC(=O)CCc1cccc2c1B(O)OC2	> 1000	–
8.25	CCC(=O)C(C)Oc1ccc2c(c1)B(O)OC2 (stereo not drawn)	2.5	> 10
–	COC(COc1ccc2c(c1)B(O)OC2)OC	71.3	–
–	OB1OCc2ccc(Oc3ccc4ccccc4n3)cc21	63	–
–	OCCCc1cccc2c1B(O)OC2	541	–
–	CC(C)CC(=O)COc1ccc2c(c1)B(O)OC2	67.6	–
2.74	CC(=O)C(Oc1ccc2c(c1)B(O)OC2)C(C)C (stereo not drawn)	4.5	> 10
–	O=C(NC1CCCCC1)Oc1ccc2c(c1)B(O)OC2	32.3	–
–	O=C(/C=C/c1ccc2c(c1)B(O)OC2)c1ccccc1	209	–
–	COCCOc1ccc2c(c1)B(O)OC2	> 100	–
12.9	CCCC(=O)C(CC)Oc1ccc2c(c1)B(O)OC2 (stereo not drawn)	2.9	> 10
3	CCOC(=O)C(C)Oc1ccc2c(c1)B(O)OC2 (stereo not drawn)	2.8	> 10
0.72	CCOC(=O)COc1ccc2c(c1)B(O)OC2	3.5	> 10
–	CC(C)(C)NC(=O)COc1ccc2c(c1)B(O)OC2	> 100	–
2.61	CC(C)(C)OC(=O)COc1ccc2c(c1)B(O)OC2	7.4	> 10
–	O=CCOc1ccc2c(c1)B(O)OC2	> 100	–
0.005	Cc1ccc(C(=O)Nc2ccc(S(=O)(=O)O)c3cc(S(=O)(=O)O)cc(S(=O)(=O)O)c23)cc1NC(=O)c1cccc(NC(=O)Nc2cccc(C(=O)Nc3cc(C(=O)Nc4ccc(S(=O)(=O)O)c5cc(S(=O)(=O)O)cc(S(=O)(=O)O)c45)ccc3C)c2)c1 [SURAMIN]	–	–
11.3	CCOC(=O)C(CC)Oc1ccc2c(c1)B(O)OC2 (stereo not drawn)	1.6	> 10
–	OB1OCc2ccc(OCc3ccccn3)cc21	> 100	–
–	CCNC(=O)COc1ccc2c(c1)B(O)OC2	77.7	–
